ChEMBL document CHEMBL1124823, “Antimitotic agents: synthesis of imidazo[4,5-c]pyridin-6-ylcarbamates and imidazo[4,5-b]pyridin-5-ylcarbamates” (J Med Chem, 1990)

Columns and labels:
Mus musculus [1] = assay: Increase in life span (ILS) in mice implanted intraperitoneally with lymphocytic leukemia P388 cells at a nontoxic dose of 100 mg/kg; type: functional; settings: P388, ip, route intraperitoneal
L1210 [2] = assay: The compound was tested for cell growth inhibitory activity against lymphoid leukemia L1210 cell line.; type: functional, cell-based; settings: Mus musculus
In short: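 Cultured lymphoid leukemia L1210 cells were grown with agent for 48 h. The value is the micromolar concentration that inhibits proliferation to 50% of control growth.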

L1210 [3] = assay: Concentration that causes a mitotic index (number of cells in mitosis divided by total cells) of cultured lymphoid leukemia L1210 cells.; type: functional, Mus musculus
In short: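 Cultured lymphoid leukemia L1210 cells were exposed to agent for 12 h. Mitotic index was taken as the number of cells in mitosis divided by total cells. The value is the micromolar concentration giving a mitotic index of 0.5.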

Mus musculus [4] = assay: Increase in life span (ILS) in mice implanted intraperitoneally with lymphocytic leukemia P388 cells at a nontoxic dose of 100 mg/kg; toxic dose by weight loss when repeated; type: functional; settings: P388, ip, route intraperitoneal
Mus musculus [5] = assay: Increase in life span (ILS) in mice implanted intraperitoneally with lymphocytic leukemia P388 cells at a nontoxic dose of 200 mg/kg; toxic dose by weight loss when repeated; type: functional; settings: P388, ip, route intraperitoneal
Mus musculus [6] = assay: Increase in life span (ILS) in mice implanted intraperitoneally with lymphocytic leukemia P388 cells at a nontoxic dose of 200 mg/kg; type: functional; settings: P388, ip, route intraperitoneal
Mus musculus [7] = assay: Increase in life span (ILS) in mice implanted intraperitoneally with lymphocytic leukemia P388 cells at a nontoxic dose of 50 mg/kg; type: functional; settings: P388, ip, route intraperitoneal
Mus musculus [8] = assay: Increase in life span (ILS) in mice implanted intraperitoneally with lymphocytic leukemia P388 cells at a nontoxic dose of 2 mg/kg; type: functional; settings: P388, ip, route intraperitoneal

Row | Compound | IC50 (L1210 [2]) [µM] | MI0.5 (L1210 [3]) [µM] | also measured
1 | CCOC(=O)Nc1cc2c(nc(SCc3ccc4c(c3)OCO4)n2N)c(N)n1 | 0.17 | – | ILS at 100 mg/kg (Mus musculus [1]): 25%
2 | CCOC(=O)Nc1cc2c(ncn2/N=C/c2ccccc2)c(N)n1 | 0.15 | 0.61 | ILS at 100 mg/kg (Mus musculus [4]): 39%
3 | CCOC(=O)Nc1cc(N/N=C/c2ccccc2)c2[nH]c(SCc3ccccc3)nc2n1 | 46 | – | –
4 | CCOC(=O)Nc1cc2c(nc(SCc3ccc(OC)cc3)n2N)c(N)n1 | 0.06 | – | ILS at 100 mg/kg (Mus musculus [1]): 24%
5 | CCOC(=O)Nc1cc(N/N=C/c2ccccc2)c2[nH]cnc2n1 | 0.25 | 0.94 | ILS at 100 mg/kg (Mus musculus [4]): 46%
6 | CCOC(=O)Nc1cc2c(nc(SCc3ccccc3)n2N)c(N)n1 | 0.6 | 1.6 | ILS at 200 mg/kg (Mus musculus [5]): 39%
7 | CCOC(=O)Nc1cc2c(nc(S)n2/N=C/c2ccccc2)c(N)n1 | 0.47 | 11 | ILS at 200 mg/kg (Mus musculus [6]): 6%
8 | CCOC(=O)Nc1cc(N/N=C/c2ccccc2)c2[nH]c(S)nc2n1 | 1.5 | 5.5 | ILS at 200 mg/kg (Mus musculus [6]): 10%
9 | CCOC(=O)Nc1cc(N(C)/N=C/c2ccccc2)c2nc[nH]c2n1 | 3.1 | – | –
10 | CCOC(=O)Nc1cc(N/N=C/c2ccccc2)c(N)c(N)n1 | 4.6 | 15 | ILS at 50 mg/kg (Mus musculus [7]): 4%
11 | CCOC(=O)Nc1cc2c(nc(S)n2N)c(N)n1 | > 30 | – | –
12 | CCOC(=O)Nc1cc2c(nc(SCc3ccccc3)n2/N=C/c2ccccc2)c(N)n1 | 50 | – | –
13 | CCOC(=O)Nc1cc2[nH]c(-c3ccccc3)nc2c(N)n1 | 0.9 | 8 | ILS at 200 mg/kg (Mus musculus [6]): 0%
14 | CCOC(=O)Nc1cc2c(c(N)n1)N=C(c1ccccc1)CN2 | – | 0.0028 | ILS at 2 mg/kg (Mus musculus [8]): 51%
